Results as given in publication PMC2119492 (The Journal of Cell Biology, 1993).

Assays:
Type in all cases: cell-based, Saccharomyces cerevisiae
[1] = system: end3 cells (RH266-1D); test: a-factor sensitivity halo assay; settings: 24 °C
Outline: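 Halo assay. Early log-phase cells were counted, washed with YPUAD and embedded in YPUAD containing 0.8% agar at 47°C. Disks containing α-factor were placed on the agar surface, and the radius of the growth-inhibition zone was read. The radius is logarithmically proportional to strain sensitivity.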

[2] = system: end4 cells (RH268-1C); test: LY-CH accumulation in the vacuole; settings: LY 4 mg/ml, fluorescence microscopy, minimum of 46 cells counted
Outline: (§1)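 Cells grown overnight at 24°C, then harvested and split. One half stayed at 24°C. The other was shifted slowly to 35°C by resetting the water bath, and lucifer yellow CH (4 mg/ml) was added once 35°C was reached. Cells were washed extensively in ice-cold 50 mM sodium succinate pH 5 with 10 mM sodium azide, then viewed by Nomarski and fluorescence optics with 20–25 s exposures. Cells with clear vacuolar staining were scored positive. Cells without staining but with a vacuole visible by Nomarski were scored negative.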

[3] = system: end3 cells (RH266-1D); test: LY-CH accumulation in the vacuole; settings: LY 4 mg/ml, fluorescence microscopy, minimum of 46 cells counted
Outline: as §1

[4] = system: wild-type cells (RH144-3D); test: LY-CH accumulation in the vacuole; settings: LY 4 mg/ml, fluorescence microscopy, minimum of 46 cells counted
Outline: as §1

[5] = system: wild-type cells (RH144-3D); test: 35S-a-factor internalization assay; settings: after a 34 °C preincubation; data not shown

alpha-factor was tested, and the “a-factor needed to form the same size halo, relative to end4 or wild-type cells” value [1] was “approximately two times less”.
In the case of Lucifer yellow-CH [LY], the “% of cells showing vacuolar labeling” value ([2]; 24 °C, 2 h) is reported as 10%, the “% of cells showing vacuolar labeling” value ([2]; 35 °C, 1 h) is reported as 0% and the “% of cells showing vacuolar labeling” value ([3]; 24 °C, 2 h) is reported as 4%. For the same compound, the “% of cells showing vacuolar labeling” value ([3]; 35 °C, 1 h) was 4%, the “% of cells showing vacuolar labeling” value ([4]; 24 °C, 2 h) was 92% and the “% of cells showing vacuolar labeling” value ([4]; 35 °C, 1 h) was 97%.
With `C[C@@H]1C[C@@H]([C@H](O)CC2CC(=O)NC(=O)C2)C(=O)[C@@H](C)C1` [cycloheximide] the “effect of cycloheximide on a-factor internalization kinetics” value [5] was “identical to cells which receive no cycloheximide”.
